How the values were obtained:
MRPs = experiment: Glucuronide excretion in HeLa1A1 cells with MK571; format: cell-based; conditions: CA 10 μM, MK571 5 or 20 μM
Procedure, shortened: (§1)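 HeLa cells overexpressing UGT1A1 grown in DMEM/10% FBS, seeded 2 × 10^5 cells/well and used near 90% confluence after HBSS washes. Exposed at 37 °C to test compound 10 μM in HBSS with inhibitor 5 or 20 μM or vehicle. Medium sampled at 0.5, 1, 1.5 and 2 h; cells lysed at 2 h in 50% methanol. Excretion rate, CLapp (ER/intracellular concentration) and fmet calculated; triplicate.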

BCRP = target: T1, BCRP (Homo sapiens, UniProt Q9UNQ0); experiment: Glucuronide excretion in HeLa1A1 cells with DIPY; format: cell-based; conditions: CA 10 μM, DIPY 5 or 20 μM
T1 sequence (Q9UNQ0 1-655): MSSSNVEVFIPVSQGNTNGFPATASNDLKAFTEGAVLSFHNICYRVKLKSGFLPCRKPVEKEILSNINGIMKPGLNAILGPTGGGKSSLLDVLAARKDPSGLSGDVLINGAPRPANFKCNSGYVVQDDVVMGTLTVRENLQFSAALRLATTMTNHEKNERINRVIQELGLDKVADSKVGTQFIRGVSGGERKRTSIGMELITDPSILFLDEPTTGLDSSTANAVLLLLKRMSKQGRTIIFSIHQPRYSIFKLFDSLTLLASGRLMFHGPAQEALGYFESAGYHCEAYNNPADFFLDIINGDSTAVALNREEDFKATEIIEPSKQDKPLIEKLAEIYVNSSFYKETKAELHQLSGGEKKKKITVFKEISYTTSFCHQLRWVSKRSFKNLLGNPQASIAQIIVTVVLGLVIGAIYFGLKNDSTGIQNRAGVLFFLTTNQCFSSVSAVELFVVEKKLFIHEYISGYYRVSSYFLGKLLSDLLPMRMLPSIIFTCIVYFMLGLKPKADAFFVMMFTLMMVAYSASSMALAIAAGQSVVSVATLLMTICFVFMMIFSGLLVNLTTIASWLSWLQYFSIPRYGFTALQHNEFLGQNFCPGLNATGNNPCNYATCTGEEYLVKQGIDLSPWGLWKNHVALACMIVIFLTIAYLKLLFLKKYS
Procedure, shortened: as §1

| CA-O-glucuronide excretion (BCRP) | fmet values (BCRP) | intracellular amounts of glucuronide levels (BCRP) | Structure (SMILES) | fmet value (MRPs) | intracellular accumulation of glucuronide (MRPs) |
| --- | --- | --- | --- | --- | --- |
| – | – | – | CN(C)C(=O)CCSC(SCCC(=O)O)c1cccc(/C=C/c2ccc3ccc(Cl)cc3n2)c1 (centres unmarked) [MK571] | significant reduction | elevated |
| moderate decrease | significant decrease | statistical increase | OCCN(CCO)c1nc(N2CCCCC2)c2nc(N(CCO)CCO)nc(N3CCCCC3)c2n1 [DIPY, dipyridamole] | – | – |

Source: paper PMC7396962 (Xenobiotica; the fate of foreign compounds in biological …, 2020)
